# Sampled rows, rich in hits. Any-hit rate of the full collection: about 2.3%.
# ABCB1 block: human ABCB1 inhibition, ABCG2 as counter-screen; P08183; CCRF-Adr cells, JC-1 efflux, flow cytometry; inhibition, % at 6.6 µM; 190,000 tested, 0.067% active; in the data active = inhibition above about 40%;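 also: higher value means more JC-1 retained so stronger ABCB1 efflux block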
# MEKK2 mut-MEK5: signal of MEK5 binding to mutant human MEKK2 PB1 domain | bead flow cytometry, Alexa488-MEK5 binding to MEKK2 mutant | percent response, % at 10 µM | 290,000 tested, 0.35% active; in the data active = percent response above about 24%, passing the limit was not always enough
# ABCG2 inh: inhibitors of human ABCG2 transporter, ABCB1 counter-screen. IgMXP3 cells, JC-1 efflux, flow cytometry. inhibition, % at 6.6 µM. 190,000 tested, 0.1% active. AID 1325;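 active = inhibition above 80%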
#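 Read-out basis: Efflux inhibition in percent versus controls | Test system: ABCG2 IgMXP3 and barcoded ABCB1 CCRF-Adr cell mix | Quantity: 3 million cells/mL in well | Schedule: 10 min at 25 °C | Control set: Nicardipine as high control, DMSO as low control | Reagent: JC-1 as fluorescent efflux pump substrate | Signal: Flow cytometry of retained JC-1 fluorescence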
# MEKK3 PB1 HTS: MEKK3-MEK5 PB1 interaction, increase or decrease | Q99759 | bead-based flow cytometry, Alexa488-MEK5 binding to MEKK3; actives lie on both sides; 0 = blocked by unlabeled MEK5, 100 = vehicle | binding response (% of control), % at 10 µM | 290,000 tested, 1.4% active;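 active = binding response more than 3 SD above or below the average of its plate-row segment, actives on both sides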;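 also: Alexa488 bead fluorescence after subtracting the streptavidin-only scavenger bead signal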
# Target sequence (Q99759 whole entry, looked up): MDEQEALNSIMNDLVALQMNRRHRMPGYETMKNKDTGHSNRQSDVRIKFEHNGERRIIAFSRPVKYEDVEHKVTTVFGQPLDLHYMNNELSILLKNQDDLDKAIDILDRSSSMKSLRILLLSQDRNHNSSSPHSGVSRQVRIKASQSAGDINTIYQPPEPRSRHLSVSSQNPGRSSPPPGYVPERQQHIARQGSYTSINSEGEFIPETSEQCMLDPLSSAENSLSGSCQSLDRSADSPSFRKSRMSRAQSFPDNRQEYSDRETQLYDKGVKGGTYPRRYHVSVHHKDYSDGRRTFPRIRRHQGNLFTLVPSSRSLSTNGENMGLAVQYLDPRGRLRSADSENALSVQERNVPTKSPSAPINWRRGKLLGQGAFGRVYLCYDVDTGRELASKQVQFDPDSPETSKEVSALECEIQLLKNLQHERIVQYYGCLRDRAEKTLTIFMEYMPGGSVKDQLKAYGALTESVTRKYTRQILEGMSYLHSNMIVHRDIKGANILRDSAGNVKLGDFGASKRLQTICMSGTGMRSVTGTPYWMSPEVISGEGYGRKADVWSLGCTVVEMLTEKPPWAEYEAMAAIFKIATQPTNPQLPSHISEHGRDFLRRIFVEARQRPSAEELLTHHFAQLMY
# MEKK2wt PB1 HTS: raises or lowers MEK5 binding to wildtype human MEKK2 PB1 domain; 290,000 tested, 1.1% active; bead flow cytometry, Alexa488-MEK5 binding to MEKK2 WT; actives lie on both sides; AID 1531; binding response (% of control), % at 10 µM; Q9Y2U5; in the data active = binding response below about 67% or above about 130%
# Numbers stand for hits; i = inactive; nt = no result shown; [ ] = remark or other dose.
SMILES,ABCB1 block,MEKK2 mut-MEK5,ABCG2 inh,MEKK3 PB1 HTS,MEKK2wt PB1 HTS
COc1ccc(CCNCc2ccc(OCc3ccccc3)cc2)cc1,nt,i,nt,i,136
CCOC(=O)Cn1nc(C)c(NC(=O)COc2ccc([N+](=O)[O-])cc2)c1C,i,i,i,i,i
CCOc1cccc2sc(N(CCN(C)C)C(=O)/C=C/c3cccs3)nc12,nt,26,nt,i,144
COc1cccc(C2=CC(c3cc(OC)ccc3OC)n3nnnc3N2)c1 (configuration not stated),i,nt,i,nt,nt
CC(C)C(NC(=O)C12CC3CC(CC(C3)C1)C2)C(=O)N/N=C/C1=C(N2CCOCC2)C(=C\c2ccc([N+](=O)[O-])cc2)/CC1 (configuration not stated),i,i,i,i,-2.0
CCN(CCCNC(=O)CCn1c(=O)[nH]c2ccccc2c1=O)c1cccc(C)c1,i,i,i,i,i
CN(C)CCN(C(=O)c1ccc2c(c1)CCCC2)c1nc2c(F)cccc2s1,nt,i,nt,i,i
CC(C)c1ccc2c(c1)CCC1C(C)(CN)CCCC21C (configuration not stated),nt,25.0,nt,36.0[inhibitor],155.0
COc1ccc2c(c1)nc(SCC(=O)C(C)(C)C)n2C,i,i,i,i,i
COCCC(=O)N1CCC(Oc2ccc(C(=O)NCCc3cnn(C)c3)cc2)CC1,nt,i,nt,i,i
COc1ccc(Br)cc1CNC(=O)Cn1nc(C)n2cccc2c1=O,nt,i,nt,i,i
CCOC(=O)CSC1=C(C#N)C(c2sccc2C)C(C(C)=O)=C(C)N1 (configuration not stated),i,i,i,i,i
CCOC(=O)c1cc(-c2ccccc2)n(CCC(=O)N2CCN(c3ccc(OC)cc3)CC2)c1C,i,i,i,i,2.0
COc1ccc(C(OCC(O)CNCCc2ccccc2)c2ccc(OC)cc2)cc1 (configuration not stated),nt,i,nt,i,151
COc1ccc(/C=N/NC(=O)CNC(=O)COc2ccccc2)cc1,i,i,i,i,4.0
COc1ccc(-c2nn(-c3ccccc3)cc2/C=N/O)cc1OC,nt,i,nt,i,i
COc1ccccc1S(=O)(=O)Cc1ccc(C(=O)NCCCN2CCN(c3ccc(F)cc3)CC2)o1,nt,i,nt,i,140.0
O=C(Nc1ccnn1C1CCN(C(=O)c2cc(Cl)ccc2F)CC1)C1CCOC1 (configuration not stated),nt,i,nt,i,i
CN(C(=O)c1cccc(C(F)(F)F)c1)C1CCCc2ccccc21 (configuration not stated),nt,i,nt,1.0[inhibitor],0.0[inhibitor]
Cc1cc(Cl)c2oc(C(=O)N(C)CC3CCOCC3)c(C)c2c1,nt,i,nt,31[inhibitor],43[inhibitor]
CCn1c(COc2ccccc2)nnc1SCC(=O)NC1CC1,nt,i,nt,i,i
COC(=O)c1ccc(C2C(Oc3ccccc3)C(=O)N2CCc2ccc(F)cc2)cc1 (configuration not stated),i,i,i,i,i
COCCN1Cc2cccc(C(=O)Nc3cc(C)cc(C)c3)c2C1=O,i,i,82,i,i
Cc1cccc(C)c1NC(=O)C1c2cccc[n+]2CC(=O)N1Cc1ccc2c(c1)OCO2 (configuration not stated),i,i,i,i,50.0
Cc1cc(C)nc(N2CCN(c3ccc(F)cc3)CC2)n1,nt,i,nt,i,i
SMILES,ABCB1 block,MEKK2 mut-MEK5,ABCG2 inh,MEKK3 PB1 HTS,MEKK2wt PB1 HTS
Cc1cc(/C=C2/C(=O)NN(c3ccccc3)C2=O)c(C)n1-c1ccc(O)cc1,i,i,i,i,i
O=C(NC1CCN(S(=O)(=O)c2ccc(Cl)c(F)c2)CC1)c1cccnc1,nt,i,nt,i,i
COc1ccc(C)cc1NC(=O)NNS(=O)(=O)c1ccc(NC(C)=O)cc1,nt,i,nt,39.0[inhibitor],47.0[inhibitor]
Cc1ccc(N(C(=O)CS(=O)CC(=O)Nc2ccc(F)cc2)C(C)C(=O)NC(C)(C)C)cc1 (configuration not stated),nt,i,nt,i,i
COc1ccccc1NS(=O)(=O)c1cccc(NC(=O)Nc2ccc(Cl)cc2)c1,i,i,i,i,147.0
CCc1cc(=O)oc2cc(C)cc(OCC(C)=O)c12,nt,i,nt,i,i
CCN(CC)CCCNc1nc(SC)nc2sc3c(c12)CCN(C)C3,nt,30.0,nt,i,153.0
Cc1ccc(NC(=S)NC(=O)c2ccccc2)cc1NC(=S)NC(=O)c1ccccc1,nt,i,nt,i,2.0
CCOC(=O)c1c(NC(=O)CSc2ncnc3ccccc23)sc(C(C)=O)c1C,42,i,i,i,i
CN1CCN(c2ccccc2NC(=O)c2ccc(-c3ccccc3[N+](=O)[O-])o2)CC1,nt,i,nt,i,135
CC1(C)Cc2c(sc(NC(=O)c3ccc(S(=O)(=O)N4CCCCCC4)cc3)c2C#N)C(C)(C)N1,nt,i,nt,i,i
Cc1cc([N+](=O)[O-])nn1CC(=O)N(C)C1CCCCC1,nt,i,nt,i,i
O=C(/C(=C\c1ccccc1)c1nc2ccccc2[nH]1)c1ccc(Cl)cc1,i,i,i,i,5.0
CCN(CC)S(=O)(=O)c1cccc(-c2nnc(SCC(=O)N3CCC(C(=O)O)CC3)n2N)c1,i,nt,i,nt,nt
CCC(C)n1c(SCC(=O)Nc2ccccc2C(F)(F)F)nc2ccsc2c1=O (configuration not stated),i,i,i,i,i
CCOCCc1nnc(NC(=O)CCC2CCCCC2)s1,nt,i,nt,i,i
Nc1nc(N)c2cc(Sc3ccc4ccccc4c3)ccc2n1,nt,i,nt,i,157.0
CCS(=O)(=O)Nc1cccc(C2=NN(S(=O)(=O)CC)C(c3cccs3)C2)c1 (configuration not stated),nt,32.0,nt,17.0[inhibitor],nt
CCN(CC)CCN(C(=O)/C=C/c1cccs1)c1nc2ccc(C)cc2s1,nt,i,nt,i,160
CN1C(=O)CSc2ccc(NC(=O)N3CCC(N4CCCCC4)CC3)cc21,i,i,i,i,-1.0
O=C(CSc1nnc(CNc2ccc(F)cc2)n1CC1CCCO1)N1CCOCC1 (configuration not stated),nt,i,nt,i,i
CCS(=O)(=O)N1N=C(c2cccc(NS(C)(=O)=O)c2)CC1c1cccs1 (configuration not stated),nt,24.0,nt,13.0[inhibitor],nt
CS(=O)(=O)Nc1cccc(C2=NN(S(=O)(=O)c3ccc(F)cc3)C(c3cccs3)C2)c1 (configuration not stated),i,i,i,i,7.0
Nc1ccc(-c2c3ccc(=O)cc-3oc3cc(O)ccc23)cc1C(=O)O,nt,27,nt,i,i
Cc1[nH]c2ccccc2c1C(=O)COC(=O)Cn1c(C(F)(F)F)nc2ccccc21,i,i,i,i,i
CCS(=O)(=O)Nc1cc2c3c(c1)CCC(=O)N3CCC2,nt,i,nt,i,i
OCCN(CC(O)Cn1ccc2ccccc21)CC(O)Cn1ccc2ccccc21 (configuration not stated),i,nt,i,nt,nt
Cc1sc2ncnc(N/N=C/c3ccc(O)cc3)c2c1C,i,i,i,i,i

# Assay outcomes (PubChem BioAssay)
